Data taken from ChEMBL document CHEMBL1153929, “Exploration and synthesis of curcumin analogues with improved structural stability both in vitro and in vivo as cytotoxic agents” (Bioorg Med Chem, 2009).

Experiments:
[1] = Hydrolytic stability assessed as compound degradation at 2 mg in sodium dihydrogen phosphate buffered 0.3% sodium carboxymethylcellulose solution at pH 7.4 after 45 hrs by HPLC; assay type: physicochemical; conditions: read-out: Activity
Outline: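 2 mg of sample was vortexed into 1 ml of 0.3% (w/v) CMCNa solution in phosphate buffer at pH 7.4 and kept in the dark at 37 °C. HPLC peak areas were recorded. Degradation = (area at 0 h − area at end time) / area at 0 h × 100%.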

[2] = system: HeLa; assay: Cytotoxicity against human HeLa cells after 72 hrs by MTT assay; assay type: functional, cell-based
Outline: (§1)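 Cells were plated at 5000 per well in 1640 medium with 5% heat-inactivated calf serum and penicillin/streptomycin, at 37 °C and 5% CO2. After 24 h, compounds in DMSO were added at final 100, 33.3, 11.1 and 3.7 µg/ml for 72 h. MTT (5 mg/ml in 0.9% NaCl) was then added for 3 h, the formazan dissolved in DMSO, and absorbance read at 570 nm.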

[3] = system: KB (human); assay: Cytotoxicity against human KB cells after 72 hrs by MTT assay
[4] = system: PC-3; assay: Cytotoxicity against human PC3 cells after 72 hrs by MTT assay; assay type: functional, cell-based; conditions: PC-3, 72 h; outline: as §1
[5] = system: CNE; assay: Cytotoxicity against human CNE cells after 72 hrs by MTT assay; assay type: functional, cell-based; outline: as §1
[6] = Cytotoxicity against human LS 174T cells after 72 hrs by MTT assay; assay type: functional, cell-based; conditions: LS174T; outline: as §1
[7] = system: HL-60 (human); assay: Cytotoxicity against human HL60 cells after 72 hrs by MTT assay; conditions: HL-60, 72 h
[8] = system: BGC-823; assay: Cytotoxicity against human BGC823 cells after 72 hrs by MTT assay; assay type: functional, cell-based; conditions: BGC-823, 72 h; outline: as §1

Row | Compound | degraded at 45 h [1] [%] | IC50 [2] [µM] | IC50 [3] [µM] | IC50 [4] [µM] | IC50 [5] [µM] | IC50 [6] [µM] | IC50 [7] [µM] | IC50 [8] [µM]
1 | O=C(/C=C/c1ccc(O)cc1)/C=C/c1ccc(O)cc1 | 0 | 217 | 41.5 | 48.9 | – | – | – | –
2 | COc1cc(/C=C2\CC/C(=C\c3cc(OC)c(OC)c(OC)c3)C2=O)cc(OC)c1OC | 0 | – | – | – | – | – | – | –
3 | CN(C)c1ccc(/C=C2\CC/C(=C\c3ccc(N(C)C)cc3)C2=O)cc1 | 0 | – | – | – | – | – | – | –
4 | O=C(/C=C/c1cccs1)/C=C/c1cccs1 | 0 | 6.2 | 123 | 10.3 | 154 | 79.5 | – | –
5 | C=CCOc1ccc(/C=C/C(=O)/C=C/c2ccc(OCC=C)cc2)cc1 | 0 | – | – | – | – | – | 64.6 | –
6 | C=CCOc1ccc(/C=C2\CCC/C(=C\c3ccc(OCC=C)cc3)C2=O)cc1 | 0 | – | 85.3 | – | – | – | – | –
7 | O=C(/C=C/c1ccc(OC2CCCCO2)cc1)/C=C/c1ccc(OC2CCCCO2)cc1 (centres undefined) | 0 | – | – | 43.4 | – | – | 0.3 | –
8 | CN(C)CCCOc1ccc(/C=C2\CC/C(=C\c3ccc(OCCCN(C)C)cc3)C2=O)cc1 | 0 | – | 3.3 | – | 2.4 | – | – | –
9 | COc1cc(/C=C2\CCC/C(=C\c3cc(OC)c(OC)c(OC)c3)C2=O)cc(OC)c1OC | 0 | 27.5 | 117 | 22.7 | – | – | 29.3 | –
10 | O=C(/C=C/C=C/c1ccccc1)/C=C/C=C/c1ccccc1 | 0 | – | – | – | – | – | 36.5 | –
11 | O=C1/C(=C/c2ccc(Br)o2)CCC/C1=C\c1ccc(Br)o1 | 0 | – | – | 21.8 | – | – | 65.8 | –
12 | Cc1ccsc1/C=C/C(=O)/C=C/c1sccc1C | 0 | – | – | 138 | – | – | – | –
13 | O=C1/C(=C/c2ccc(Br)s2)CC/C1=C\c1ccc(Br)s1 | 0 | – | – | – | – | 9 | – | –
14 | O=C1/C(=C/C=C/c2ccccc2)CCC/C1=C\C=C\c1ccccc1 | 0 | 49.9 | 29.4 | 61.5 | – | 24.3 | – | 15.6
15 | O=C(/C=C/c1ccc(F)cc1)/C=C/c1ccc(F)cc1 | 0 | – | 94.6 | 15.2 | – | 98.8 | – | –
16 | O=C1/C(=C/c2ccc3ccccc3c2)CC/C1=C\c1ccc2ccccc2c1 | 0 | – | – | – | – | – | – | 38.1
17 | O=C(/C=C/c1ccccc1Cl)/C=C/c1ccccc1Cl | 0 | – | 59 | – | – | – | 8.6 | –
18 | O=C(/C=C/c1ccccc1C(F)(F)F)/C=C/c1ccccc1C(F)(F)F | 0 | – | < 3.7 | 0.35 | – | – | < 10 | –
19 | O=C1/C(=C/c2cccc(Br)c2)CCC/C1=C\c1cccc(Br)c1 | 0 | 15.7 | 15.9 | – | – | 11.5 | – | –
20 | O=C(/C=C/c1ccc(Br)o1)/C=C/c1ccc(Br)o1 | 0 | 16.8 | 24.5 | 34.3 | – | 58.8 | – | 30.9
21 | CCOc1ccc(/C=C2\CC/C(=C\c3ccc(OCC)cc3)C2=O)cc1 | 0 | 24 | – | – | – | – | – | –
22 | CCOc1ccc(/C=C2\CCC/C(=C\c3ccc(OCC)cc3)C2=O)cc1 | 0 | – | – | – | – | 5.6 | 85.8 | –
23 | O=C1/C(=C/C=C/c2ccccc2)CC/C1=C\C=C\c1ccccc1 | 0 | – | – | 117 | – | – | – | –
24 | O=C(/C=C/c1ccc2ccccc2c1)/C=C/c1ccc2ccccc2c1 | 0 | – | – | – | – | – | 69.2 | 39.7
25 | COc1cccc(/C=C2\CC/C(=C\c3cccc(OC)c3OC)C2=O)c1OC | 0 | 249 | – | – | – | – | – | –
26 | O=C1/C(=C/c2ccc(F)cc2)CC/C1=C\c1ccc(F)cc1 | 0 | 1.2 | – | – | – | – | – | –
27 | O=C1/C(=C/c2ccccc2Br)CC/C1=C\c1ccccc1Br | 0 | – | 109 | 24.7 | 32.8 | – | – | –

Row | Compound | degraded at 45 h [1] [%] | IC50 [2] [µM] | IC50 [3] [µM] | IC50 [4] [µM] | IC50 [5] [µM] | IC50 [6] [µM] | IC50 [7] [µM] | IC50 [8] [µM]
28 | O=C1/C(=C/c2ccccc2Cl)CC/C1=C\c1ccccc1Cl | 0 | – | 96 | – | – | – | 87.2 | –
29 | COc1cccc(/C=C/C(=O)/C=C/c2cccc(OC)c2OC)c1OC | 0 | – | 24.3 | – | – | 48 | 4.5 | 24.4
30 | COc1ccccc1/C=C/C(=O)/C=C/c1ccccc1OC | 0 | 161 | < 12.6 | – | – | – | < 12.6 | –
31 | COc1cc(/C=C/C(=O)/C=C/c2cc(OC)c(OC)c(OC)c2)cc(OC)c1OC | 0 | 95 | 98.7 | 8.8 | – | 148 | – | –
32 | COc1cccc(/C=C2\CCC/C(=C\c3cccc(OC)c3OC)C2=O)c1OC | 0 | – | 179 | – | – | 84.5 | – | 55.3
33 | C=CCOc1ccc(/C=C2\CCC/C(=C\c3ccc(OCC=C)c(OC)c3)C2=O)cc1OC | 0 | – | 102 | – | – | – | – | –
34 | O=C1/C(=C/c2ccc(OC3CCCCO3)cc2)CCC/C1=C\c1ccc(OC2CCCCO2)cc1 (centres undefined) | 0 | – | – | – | – | 3.9 | 134 | –
35 | CC(C)(C)c1ccc(/C=C2\CCC/C(=C\c3ccc(C(C)(C)C)cc3)C2=O)cc1 | 0 | – | 78.9 | – | – | – | – | –
36 | O=C1/C(=C/c2ccc(F)cc2)CCC/C1=C\c1ccc(F)cc1 | 0 | – | 150 | – | 77.9 | 7.4 | 58.1 | 87.3
37 | O=C1/C(=C/c2ccccc2Br)CCC/C1=C\c1ccccc1Br | 0 | – | 55.3 | – | – | – | – | –
38 | O=C1/C(=C/c2ccccc2Cl)CCC/C1=C\c1ccccc1Cl | 0 | – | 6.7 | 13.8 | – | 4.2 | 98.3 | 4.4
39 | O=C1/C(=C/c2ccccc2C(F)(F)F)CCC/C1=C\c1ccccc1C(F)(F)F | 0 | 46.3 | 54 | – | – | – | – | –
40 | COc1ccccc1/C=C1\CC/C(=C\c2ccccc2OC)C1=O | 0 | – | – | 5.3 | – | – | 2.3 | –
41 | Cc1ccc(C)c(/C=C/C(=O)/C=C/c2cc(C)ccc2C)c1 | 0 | 6.1 | – | 5.2 | 17.7 | 103 | – | –
42 | O=C1/C(=C/c2ccc(OC3CCCCO3)cc2)CC/C1=C\c1ccc(OC2CCCCO2)cc1 (centres undefined) | 0 | 39.1 | – | – | – | – | – | –
43 | CC(C)(C)c1ccc(/C=C/C(=O)/C=C/c2ccc(C(C)(C)C)cc2)cc1 | 0 | 21.8 | – | 12 | 89.8 | – | – | –
44 | O=C1/C(=C/c2ccc3c(c2)OCO3)CC/C1=C\c1ccc2c(c1)OCO2 | 0 | – | – | – | – | – | 225 | –
45 | O=C1/C(=C/c2ccccc2C(F)(F)F)CC/C1=C\c1ccccc1C(F)(F)F | 0 | – | < 9.34 | – | – | 213 | – | –
46 | C=CCOc1cc(/C=C2\CC/C(=C\c3ccc(OC)c(OCC=C)c3)C2=O)ccc1OC | 0 | – | – | – | – | – | – | 32.6
47 | Cn1cccc1/C=C1\CC/C(=C\c2cccn2C)C1=O | 0 | – | – | – | – | 9.2 | – | –
48 | O=C1/C(=C/c2ccccc2F)CCC/C1=C\c1ccccc1F | 0 | 15.5 | 74.1 | 45.8 | 130 | – | – | –
49 | Cc1ccc(/C=C2\CCC/C(=C\c3ccc(C)s3)C2=O)s1 | 0 | – | 249 | 77.6 | – | – | – | –
50 | Cn1cccc1/C=C1\CCC/C(=C\c2cccn2C)C1=O | 0 | – | 2.3 | – | – | – | – | –
51 | Cc1ccc(C)c(/C=C2\CCC/C(=C\c3cc(C)ccc3C)C2=O)c1 | 0 | – | 35.3 | – | – | – | – | –
52 | COc1cc(/C=C2\CCC/C(=C\c3ccc(O)c(OC)c3)C2=O)ccc1O [CYCLOVALONE] | 0 | – | < 10.1 | – | 17.6 | 4.6 | – | –
53 | O=C1/C(=C/c2cccs2)CCC/C1=C\c1cccs1 [TENYLIDONE] | 0 | – | 86 | – | – | – | – | –
